The campaign covered roughly 300,000 compounds. About 1,000 (0.33%) were called active. This is one part of a sample in which actives are shown more often than they occur. Unmarked numbers belong to inactive results.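 Rule for the calls: active = inhibition above the mean of all tested compounds plus 3 SD, set per screening campaign (cut at about 45% in these data); inactive = the rest.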
Test system: HCV core protein (residues 1-106) dimerization
Experiment: inhibitors of HCV core protein dimerization, primary screen, biochemical, TR-FRET, high-throughput (AID 1899)
Settings: TR-FRET GST/Flag-core106 dimerization, 1536-well; at 5 µM; hits give high values
Procedure, shortened: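 Assay system: tagged HCV core106 pair (GST and Flag); medium: KF-containing HEPES buffer, pH 7.45, DTT, CHAPS, BSA; also added: Eu donor and XL665 acceptor anti-tag antibodies; dosing: 5 µM single dose; timing: compound-protein-antibody incubation 4 h at 22.5 °C; signal: TR-FRET 671 and 617 nm emission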

Structure (SMILES) | inhibition
C=CCC1(C#N)C(=S)NC(C)=C(C(=O)OCC)C1c1ccccc1 (stereo not drawn) | -0.47%
COc1ccc2nc(SCc3ccccc3)nc(C)c2c1 | -8.86%
COc1ccccc1N1CCN(CC(=O)NC(=O)NCc2ccco2)CC1 | -7.99%
N#Cc1cccc(NC(=O)CN2CCCCCC2)c1 | -0.12%
COc1ccc(NC(=O)c2cc(-c3ccc(C)o3)nc3ccccc23)cc1 | 17.9%
Cc1ccc(CN(N=Nc2nonc2N)c2nonc2N)c(C)c1 | 0.98%
Cn1nnnc1SCC(=O)N1CCN(C(c2ccccc2)c2ccccc2)CC1 | 2.43%
Clc1ccccc1CSc1nnc(-c2ccco2)c(-c2ccco2)n1 | 60.8% (active)
Cc1ccc(C(=O)c2c(NC(=O)c3ccncc3)sc3c2CCCC3)cc1 | -2.83%
Cc1nn(-c2ccccc2)c2c1C(c1ccc(F)cc1)C(C#N)=C(N)O2 (stereo not drawn) | -4.93%
O=C(CN1CCN(S(=O)(=O)/C=C/c2ccccc2)CC1)Nc1ccc(N2CCOCC2)cc1 | 2.85%
Nc1nonc1-n1nnc(C(=O)N/N=C/C2CCCCC2)c1-c1ccccc1 | -6.4%
Cc1cc(/C=C2\SC(=O)N(C)C2=O)c(C)n1-c1cccc(C(=O)O)c1 | 8.51%
Cc1ccc2nc(-c3ccncc3)cc(C(=O)Nc3ccncc3)c2c1 | 8.74%
CCOC(=O)c1c(C)n(C)c2ccc(OC)c(NC(=O)CN3CCC4(CC3)OCCO4)c12 | -1.2%
C/C(=N\NC(=O)CC(C)C)c1c(C(F)(F)F)[nH]n(-c2nc3ccccc3s2)c1=O | -0.73%
O=C(CCc1ccccc1)Nc1ccc(NC(=O)C2CC2)nc1 | 3.25%
Cc1ccc(Cc2cnc(NC(=O)/C(C#N)=C/c3ccc(-c4cccc([N+](=O)[O-])c4)o3)s2)cc1 | 46.7% (active)
COC(=O)C1=C(C)NC2=C(C(=O)c3ccccc32)C1c1ccc(-c2ccc(C(=O)O)cc2)o1 (stereo not drawn) | 5.77%
COCCN1C=C2C(=O)C(C)(OC(=O)C3CCCC3)C(=O)C=C2C=C1c1ccsc1 (stereo not drawn) | -6.55%
O=C(Nc1cccc2ncccc12)C(Cl)(Cl)Cl | -1.9%
COc1ccc(OCC(=O)Nc2nnc(-c3ccco3)s2)cc1 | 54.1% (active)

Structure (SMILES) | inhibition
Cc1ccc(CSCC2Nc3ccc(C(=O)N4CCN(c5ccc(F)cc5)CC4)cc3NC2=O)cc1 (stereo not drawn) | 67% (active)
Cc1ccc(NC(=O)c2csc3c2CCCC3)cc1 | 5.39%
CCOc1ccccc1NC(=O)Cc1cccs1 | 55.5% (active)
CCOc1ccc2c(c1)C(c1ccc(C)cc1)=NNC(c1ccc(C)cc1)=N2 | 6.95%
C=CCOC(=O)C1=C(C)NC(SCC(=O)OCC)=C(C#N)C1c1ccc(C)cc1 (stereo not drawn) | 59.5% (active)
COc1ccc(NC(=O)c2cc(-c3cc(OC)c(OC)c(OC)c3)nc3ccccc23)c(OC)c1 | -2.9%
COc1ccc(OC)c(NC(=O)Cc2cccs2)c1 | 14.6%
CCN(CC(=O)Nc1ccccc1OC)C(=O)Cn1cnc2ccccc2c1=O | 0.63%
Cc1ccc(C(=O)O)cc1-c1ccc(/C=C2\SC(=O)N(CC(=O)Nc3ccc4c(c3)OCO4)C2=O)o1 | 4.8%
COc1cc2c(C(=O)O)c(C)n(C)c2c2ccccc12 | -16.5%
O=C(NCCN1CCN(C(=O)c2cccc([N+](=O)[O-])c2)CC1)C(=O)NCc1ccc(Cl)cc1 | -0.22%
CSc1nc(-c2ccco2)nn1C(=O)CCc1ccccc1 | -2.5%
COc1ccccc1N(CC(=O)Nc1ccc(C(F)(F)F)cc1)S(C)(=O)=O | -4.98%
O=C(c1cc(C(=O)N2CCN(c3ccc(F)cc3)CC2)cc([N+](=O)[O-])c1)N1CCN(c2ccc(F)cc2)CC1 | 19%
Cc1cc(C)n(CCNC(=O)CC2C(=O)NCCN2Cc2ccc(C)o2)n1 (stereo not drawn) | 2.72%
COc1cc(OC)c(C(=S)N2CCCC2)cc1OC | 4.43%
CCCc1nc2c(c(=O)c3ccccc3n2C)c(=O)n1C1CCCCCC1 | 10.2%
Cc1c(C(=O)N/N=C/c2ccccc2)[nH]c2c([N+](=O)[O-])cccc12 | 2.99%
Cc1cc(C)c2nc(N3CCCC3)c(C#N)cc2c1 | 51.7% (active)
CCn1c(C)c(C)c2cc(C(=O)N3CCN(c4cccc(C)c4C)CC3)ccc21 | 18%
O=C(O)CCCC(=O)N1N=C(c2ccco2)CC1c1ccco1 (stereo not drawn) | -3.41%
O=c1cc(CN2CCN(S(=O)(=O)/C=C/c3ccccc3)CC2)c2ccc(O)cc2o1 | 52.2% (active)

Structure (SMILES) | inhibition
Cc1cc(C2=NNC(=Nc3ccc(S(=O)(=O)N4CCOCC4)cc3)SC2)c(C)n1CC1CCCO1 (stereo not drawn) | 55.5% (active)
C=CCN1C=C2C(=O)C(C)(OC(=O)CCc3ccccc3)C(=O)C=C2C=C1c1ccc(C#N)cc1 (stereo not drawn) | 49% (active)
COc1ccc(NC(=O)Cn2ncn3c(cc4ccccc43)c2=O)c(OC)c1OC | 50.6% (active)
O=C1COc2ccc(NC(=O)N3CCN(c4ccc(F)cc4)CC3)cc2N1 | -3.43%
Nc1c(-c2ccc(F)cc2)cnc2ncnn12 | 0.37%
CCCCC1=CC2=CC(=O)C(C)(OC(=O)CC)C(=O)C2=CN1CCCOC(C)C (stereo not drawn) | 2.27%
CCOc1ccc(-c2nnn(CC(=O)N3CCN(c4ccc(OC)cc4)CC3)n2)cc1OCC | 7.89%
O=C(Nc1ccc(-n2ccnc2P(=O)(O)c2ccccc2)cc1)c1ccccc1Br | 3.36%
COc1ccc(/C=N/NC(=O)c2ccc(Cl)cc2)cc1COC(C)=O | -6.24%
N#Cc1ccccc1CN1C(=O)S/C(=C/c2cccn2-c2cccc(C(=O)O)c2)C1=O | 74.2% (active)
Cc1ccc(N2NC(=O)/C(=C/C=C/c3ccco3)C2=O)cc1C | 13.5%
COc1cccc(/C=C2\Sc3ccc(C(=O)NCC4CCCO4)cc3N(C)C2=O)c1 (stereo not drawn) | 4.72%
COc1ccc(NC(=O)CCNC(=O)Cn2ccc3ccccc3c2=O)c(OC)c1 | -5.48%
COc1cc(/C=N/NC(=O)c2cc(C)n(-c3ccc(F)cc3)c2C)cc(OC)c1O | 4.09%
CCOC(=O)CSC1=C(C#N)C(c2sccc2C)CC(=O)N1 (stereo not drawn) | 6.38%
COc1ccc(S(=O)(=O)N2CCOC2CNC(=O)C(=O)NCc2ccc(F)cc2)cc1 (stereo not drawn) | -0.93%
COC(=O)c1ccc2c(=O)n(CCN3CCOCC3)c(SCC(=O)Nc3cccc(OC)c3)nc2c1 | -0.68%
Cc1cc2nc3c(=O)n(Cc4ccccc4)c(=O)[nH]c3nc2cc1N | 7.8%
O=C(Nc1ccc(S(=O)(=O)Nc2nccs2)cc1)c1cc(-c2ccncc2)nc2ccccc12 | 76% (active)
CC(=O)N1CCN(C(=O)c2cc(-c3ccc(C)o3)nc3ccccc23)CC1 | 1.32%
O=C(N/N=C/c1ccc(O)cc1)/C(=C/c1ccc([N+](=O)[O-])cc1)NC(=O)c1ccccc1 | 10.4%
CN1/C(=c2/s/c(=C3/C(=O)N(c4ccccc4)NC3=Nc3ccccc3)n(C)c2=O)C(C)(C)c2ccccc21 | 21.6%

Structure (SMILES) | inhibition
CC(C)(C)CC(=O)Nc1nnc(SCC(=O)NCc2cccs2)s1 | 10.5%
CCOc1ccc(C(=O)NC(=S)Nc2ccc(N3CCOCC3)c(Cl)c2)cc1[N+](=O)[O-] | 15.3%
COc1cccc(OC)c1CN(C)C(=O)c1cnccc1C(F)(F)F | -2.76%
Cc1cccc(NC(=O)CN2CCCN(S(=O)(=O)c3ccc(Br)s3)CC2)c1 | 3.89%
Cc1nn(CC(=O)Nc2nc3ccccc3s2)c(C)c1[N+](=O)[O-] | -2.22%
COc1ccc(/C=N\NC(=O)c2sc(N)nc2C)cc1OC | 1.3%
CCc1ccc(NC(=O)CN2C(=O)CSC2=O)cc1 | -2.17%
Cc1ccc(S(=O)(=O)N/N=C\c2cc3c(cc2[N+](=O)[O-])OCO3)cc1 | 2.28%
CCCC(=O)Nc1ccc2c(c1)nc(CCNC(=O)c1ccco1)n2C | -7.25%
Nc1ccc2nc3c(=O)[nH]c(=S)[nH]c3nc2c1 | 47.1% (active)
CC(C)NC(=O)NC(=O)COC(=O)c1ccc(NC(=O)CC#N)cc1 | -2.82%
Cc1ccc(NC(=O)c2c(NC(=O)CCC(=O)O)sc3c2CCCCC3)cc1 | 47.6% (active)
C/C(=N\NC(=O)c1ccc(CSc2nc(C)cc(C)n2)cc1)C1CCCCC1 | 7.33%
O=C(CCCN1C(=O)/C(=C\c2ccco2)SC1=S)Nc1cccc2ccccc12 | 50.6% (active)
C=C1CCN([C@@H](Cc2ccccc2)C(=O)N2CCOCC2)S(=O)(=O)c2ccccc21 | 5.65%
COc1ccc(/C=N/N=C/c2c[nH]c(=O)c(C#N)c2Nc2ccccc2)cc1 | 9.36%
CCOc1ccc(C(=O)Nc2ccncc2)cc1 | -4.79%
COc1ccc(C(=O)c2c3ccc([N+](=O)[O-])cc3[n+]([O-])n2CCCN)cc1 | 1.89%
CC(=O)c1ccc(S(=O)(=O)N2CCC3(CC2)OCCO3)cc1 | -8.35%
CC(=O)c1ccc(S(=O)(=O)N2CCN(C(=O)/C=C/c3ccc4ccccc4n3)CC2)cc1 | 34.5%
CC(C)c1ccc(N2CC(C(=O)Nc3nccs3)CC2=O)cc1 (stereo not drawn) | 3.92%
Cn1cc(-c2ccccc2)cc(C#N)c1=O | 7.52%
